Bioassay records (PubChem)
PDI turbidity: PDI (human) enzyme inhibition; P07237; PDI insulin aggregation turbidity, A650, 90 min; inhibition, % at 10 µM; 350,000 compounds, 0.052% hits; AID 588391;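 active = mean inhibition across replicates of 30% or more, whatever share of single replicates reach that level; inconclusive = mean inhibition below 30% while every single replicate reaches 30%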
FN deposit inh: fibronectin deposition inhibition | 350,000 compounds, 0.086% hits | AH1F fibroblasts, Alexa488-fibronectin deposition fluorescence, overnight | inhibition, % at 12.6 µM;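 active = mean inhibition across replicates of 30% or more, regardless of how many single replicates reach that level; inconclusive = mean under 30% yet at least half of replicates reach 30%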;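 note: positive control wells lacked labelled fibronectin entirely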
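Material – AH1F fibroblast monolayer, labelled fibronectin deposition · Reagent – labelled fibronectin 24 nM · Timing – 1 h adhesion, overnight exposure · Measured by – fluorescence at 485 nm excitation, 525 nm emission · Read-out – inhibition of fibronectin deposition signal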
ERp5 inh: ERp5 (human) disulfide isomerase inhibition; Q15084; ERp5 insulin aggregation, absorbance 650 nm, 90 min; inhibition, % at 9.99 µM; 350,000 compounds, 0.05% hits;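 active = mean replicate inhibition above about 25%, with every replicate also reaching it, limit read from the data, passing the limit was not always enough; inconclusive = only one of those two criteria met; inactive = neither criterion met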
Target sequence (Q15084 whole entry, looked up): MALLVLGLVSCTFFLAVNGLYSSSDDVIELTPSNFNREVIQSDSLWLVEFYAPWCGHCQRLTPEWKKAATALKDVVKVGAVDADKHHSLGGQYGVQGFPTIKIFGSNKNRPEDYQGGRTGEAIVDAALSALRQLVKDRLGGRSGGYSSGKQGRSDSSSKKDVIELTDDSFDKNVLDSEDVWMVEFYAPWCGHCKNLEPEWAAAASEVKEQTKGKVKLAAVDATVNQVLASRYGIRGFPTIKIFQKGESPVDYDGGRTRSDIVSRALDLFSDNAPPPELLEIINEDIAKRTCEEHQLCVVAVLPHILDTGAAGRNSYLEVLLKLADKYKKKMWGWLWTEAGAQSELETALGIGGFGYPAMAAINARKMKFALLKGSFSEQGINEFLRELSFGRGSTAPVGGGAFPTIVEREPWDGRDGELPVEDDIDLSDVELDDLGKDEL
HIV Env fusion: inhibitors of HIV Env-mediated cell fusion. HeLa-JRFL Env/CEM21 cell fusion, luciferase. inhibition, % at 12.3 µM. 360,000 compounds, 1.1% hits;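 active = mean replicate inhibition score of at least 50 and every replicate individually at or above 50; inconclusive = only one of the two criteria met; inactive = mean below 50 and not all replicates reaching 50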;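 note: 0% = plate neutral controls and 100% = maraviroc near 300 nM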
GSIS activator: GLuc luminescence reporter in INS-1E cells, primary screen for activators of glucose-dependent secretion of insulin | AID 743287 | activation, % at 16.6 µM | INS-1E GLuc reporter insulin secretion, 2-3 h | 370,000 compounds, 0.61% hits;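 active = lowest replicate activation of at least 40%, so every replicate reaches that level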;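 note: 0% = median of neutral control wells and 100% = median of IBMX positive control wells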
The depositor's hits bear a star; [ ] = another dose, or the depositor's remark. In the library only some 1.4% were active in any assay of this set; here they are far more common.

What do the screens show for `CCSc1nc2[nH]ncc2c(=O)[nH]1`?
PDI turbidity: -6.8; FN deposit inh: 6.0; HIV Env fusion: 0.9; GSIS activator: 28.4

What do the screens show for `COC(=O)CSc1nc2c(c(=O)[nH]c(=O)n2C)n1CCC(C)C`?
PDI turbidity: -2.4

What do the screens show for `Cc1ccc(OCCNCc2ccccc2)c(C)c1`?
PDI turbidity: 1.8; FN deposit inh: 1.5; ERp5 inh: 2.7; HIV Env fusion: 2.3; GSIS activator: 19.5

What do the screens show for `O=C(CNc1ccc(F)cc1)c1ccccc1`?
PDI turbidity: -4.3; FN deposit inh: -4.0; ERp5 inh: 1.0; HIV Env fusion: 106.1*; GSIS activator: -2.0

How did CC1(C)CC(N2CCCC2)=CC(=[N+]2CCCCCC2)C1 do in these assays?
PDI turbidity: -0.5; ERp5 inh: -3.3; HIV Env fusion: 33.7; GSIS activator: -25.4

How did C=CCn1c(SCc2ccc3c(c2)OCO3)nc2scc(-c3ccco3)c2c1=O do in these assays?
PDI turbidity: 8.8; FN deposit inh: 5.9; HIV Env fusion: -64.4

What do the screens show for `O=C(c1cccc(S(=O)(=O)NCc2ccccc2)c1)N1CCN(c2cccc(C(F)(F)F)c2)CC1`?
PDI turbidity: 6.0; ERp5 inh: 5.6; HIV Env fusion: 60.7*; GSIS activator: -39.9

What do the screens show for `Cc1noc(C)c1NC(=O)Nc1cccc2c1O[C@@H](CN(C)C(=O)Nc1cccc3ccccc13)[C@H](C)CN([C@@H](C)CO)C2=O`?
ERp5 inh: -2.7; HIV Env fusion: -14.6[16.7 µM]; GSIS activator: 4.8

Results for COc1ccc(NC(=O)Nc2ccc3c(c2)C(=O)N([C@H](C)CO)C[C@H](C)[C@H](CN(C)Cc2ccc4c(c2)OCO4)OCCCC[C@@H](C)O3)cc1 ?
ERp5 inh: -6.5; HIV Env fusion: -15.0[16.7 µM]; GSIS activator: -20.3

How did COC(=O)[C@]12C[C@H](CC(=O)N3CCN(C(=O)C4CC4)CC3)C(=O)N(CCC3=CCCCC3)C1=C[C@H](C(C)(C)C)O[C@@H]2C do in these assays?
FN deposit inh: -3.7; ERp5 inh: 0.9; HIV Env fusion: 56.8*

How did O=S(=O)(c1cc(F)ccc1F)N1CCN(c2ncccn2)CC1 do in these assays?
PDI turbidity: 34.1*; FN deposit inh: -4.1; ERp5 inh: -1.9; HIV Env fusion: -15.1; GSIS activator: -1.3

What do the screens show for `COc1ccc(-c2nnc(-c3cccs3)o2)cc1OC`?
PDI turbidity: -3.9; FN deposit inh: -1.7; HIV Env fusion: -199.1; GSIS activator: 72.8*

What do the screens show for `C[C@H](CO)N1C[C@H](C)[C@H](CN(C)S(=O)(=O)c2ccc(Cl)cc2)Oc2ccc(NC(=O)C3CCCCC3)cc2CC1=O`?
ERp5 inh: 6.3; HIV Env fusion: 63.2*[16.7 µM]; GSIS activator: -3.7

What do the screens show for `COc1ccc2c3c([nH]c2c1)[C@@H](CO)N(C(=O)C1CC1)CC31CCN(S(C)(=O)=O)CC1`?
ERp5 inh: -0.6; HIV Env fusion: -22.8[16.7 µM]; GSIS activator: -2.3

Results for Cn1c(=O)[nH]c(=O)c2c1nc(N1CCCCC1)n2C/C=N/Nc1ccc(C(=O)O)cc1 ?
PDI turbidity: 5.5; FN deposit inh: 6.3; ERp5 inh: -2.9; HIV Env fusion: -34.2; GSIS activator: 48.8*

What do the screens show for `CNc1nc(SCc2ccccc2)nc(N2CCOCC2)n1`?
PDI turbidity: -3.6; HIV Env fusion: -22.8; GSIS activator: 49.7*

Results for C[C@H]1CN([C@@H](C)CO)C(=O)c2cccc(NC(=O)c3cnccn3)c2O[C@H]1CN(C)Cc1ccc(-c2ccccc2)cc1 ?
ERp5 inh: 4.3; GSIS activator: -11.2

Results for C[C@@H]1CN([C@@H](C)CO)C(=O)c2cc(C#CC3CCCCC3)cnc2O[C@@H]1CN(C)S(=O)(=O)c1ccccc1 ?
ERp5 inh: 28.6*; HIV Env fusion: 52.2[16.7 µM]; GSIS activator: -23.3

Results for CS(=O)(=O)N(CC(O)CON=C1c2ccccc2-c2ccccc21)c1ccc(F)cc1 (stereo not given) ?
PDI turbidity: -4.0

What do the screens show for `COc1cccc(OCCCN2CCC(C(O)(c3ccccc3)c3ccccc3)CC2)c1`?
FN deposit inh: -2.3; ERp5 inh: 6.6; HIV Env fusion: inconclusive; GSIS activator: 9.5

How did CO[C@H]1CN(C)C(=O)c2cc(NS(C)(=O)=O)ccc2OC[C@H](C)N(C)C[C@@H]1C do in these assays?
FN deposit inh: -11.9; ERp5 inh: -1.7; HIV Env fusion: -1.9[16.7 µM]; GSIS activator: -9.2

Results for CN(C)c1ccc(-c2noc(C3CCN(S(=O)(=O)c4cccc(Cl)c4)CC3)n2)cc1 ?
PDI turbidity: 4.5; HIV Env fusion: 56.4*; GSIS activator: -15.2

What do the screens show for `COc1ccc(NC(=O)N2CC(=O)N3[C@H](C2)[C@@H](c2ccc(C4=CCCC4)cc2)[C@@H]3CO)cc1`?
ERp5 inh: 0.5; GSIS activator: -9.4

What do the screens show for `COc1cc(/C=N\NS(=O)(=O)c2ccccc2)cc(OC)c1OC`?
PDI turbidity: 2.0; FN deposit inh: -5.7; ERp5 inh: 3.3; HIV Env fusion: 5.0; GSIS activator: 3.0

Results for O=[N+]([O-])c1ccc(Sc2ccncn2)c([N+](=O)[O-])c1 ?
PDI turbidity: -7.3; FN deposit inh: 4.6; ERp5 inh: -1.2; HIV Env fusion: inactive; GSIS activator: 84.1*

Results for C[C@H](NC(=O)c1ncn2c1c(=O)[nH]c1ccc(Br)cc12)c1ccccc1 ?
PDI turbidity: -14.0; FN deposit inh: 2.3; ERp5 inh: 3.3; HIV Env fusion: 57.0*; GSIS activator: -6.3

What do the screens show for `COc1ccc(S(=O)(=O)N(C)C[C@@H]2Oc3ccc(NC(=O)Nc4c(C)noc4C)cc3CC(=O)N([C@H](C)CO)C[C@H]2C)cc1`?
ERp5 inh: -2.3; HIV Env fusion: 22.7[16.7 µM]; GSIS activator: 4.4

How did Cc1ccc(O)c(CP(=O)(c2ccccc2)c2ccccc2)c1 do in these assays?
PDI turbidity: -4.1; FN deposit inh: 5.3; ERp5 inh: 0.4; HIV Env fusion: 2.0; GSIS activator: 44.4*

Results for CSc1ncccc1C(=O)OCC(=O)Nc1ccc(C)c(S(=O)(=O)N2CCOCC2)c1 ?
PDI turbidity: 3.6; FN deposit inh: -2.9; ERp5 inh: 0.5; HIV Env fusion: 76.0*

How did O=S(=O)(N[C@@H]1CCCN(Cc2cccc(OCCO)c2)C1)c1ccc2ccccc2c1 do in these assays?
ERp5 inh: -0.5; HIV Env fusion: -1.2[16.7 µM]

How did Brc1ccc2ncnc(NCc3ccco3)c2c1 do in these assays?
PDI turbidity: 9.7; FN deposit inh: 15.3; HIV Env fusion: 66.8*; GSIS activator: -37.6

Results for C/C=C/Cn1c(N(C)Cc2ccccc2)nc2c1c(=O)[nH]c(=O)n2C ?
PDI turbidity: -18.6; FN deposit inh: 1.5; ERp5 inh: 0.8; HIV Env fusion: -27.6; GSIS activator: 46.5*
